Results pooled from the literature.
Protocols differ between the studies behind these lines. pIC50: −log10 of the molar value. In brackets after ≈: the same amount, converted by molar mass.

O=C(O[C@@H]1Cc2c(O)cc(O)cc2O[C@@H]1c1cc(O)c(O)c(O)c1)c1cc(O)c(O)c(O)c1 — inhibition (Severe acute respiratory syndrome coronavirus 2; cytopathic effect; Vero C1008; 3.125 µM): 0%
C=CCNC1=C2C[C@@H](C)C[C@H](OC)[C@H](O)[C@@H](C)/C=C(\C)[C@H](OC(N)=O)[C@@H](OC)/C=C\C=C(/C)C(=O)NC(=C(c3ccccc3)C1=O)C2=O — pIC50 (ARPE-19; cell growth or viability, MTT): < 4.70
CN(C)CCCC1(c2ccc(F)cc2)OCc2cc(C#N)ccc21 (stereo not drawn) — pIC50 (Severe acute respiratory syndrome coronavirus 2; viral replication, inhibitor; A549-ACE2): 5.48
CC(C)OC(=O)[C@H](C)N[P@](=O)(CO[C@H](C)Cn1cnc2c(N)ncnc21)Oc1ccccc1 — pIC50 (Hepatitis B virus; viral replication; HepG2.2.15; 14 days): 7.30
OCCN1CCN(CCCN2c3ccccc3C=Cc3ccccc32)CC1 — pIC50 (Severe acute respiratory syndrome coronavirus 2; viral replication, inhibitor; A549-ACE2): 5.60
O=[N+]([O-])c1ccc(C2=[N+]([O-])c3ccccc3N3CCN=C23)cc1 — MIC50 (Fusobacterium nucleatum; microbial growth): ≤ 0.06 µg/mL
Cc1cc(NC(=O)c2cc3c(=O)n4cccc(C)c4nc3n2C)ccc1Br — inhibition (Severe acute respiratory syndrome coronavirus 2; viral replication; Vero; 0.1 µM): 37.8%
CCN(CC)CCO[C@H]1CC[C@@]2(C)C(=CC[C@@H]3[C@@H]2CC[C@]2(C)C(=O)CC[C@@H]32)C1 — pIC50 (Severe acute respiratory syndrome coronavirus 2; viral replication, inhibitor; A549-ACE2): 6.88
[O-][N+]1=C(c2ccc(Cl)cc2)C2=NCCN2c2ccccc21 — MIC90 (Clostridioides difficile; microbial growth): 0.25 µg/mL (≈ 0.84 µM)
Cn1c(C(=O)Nc2ccc(Cl)cc2)cc2c(=O)n3ccccc3nc21 — inhibition (Severe acute respiratory syndrome coronavirus 2; viral replication; Vero; 10 nM): 8%
Cc1ncc([N+](=O)[O-])n1CCO — MIC50 (Fusobacterium nucleatum; microbial growth): ≤ 0.06 µg/mL
Cc1ccc(NC(=O)c2cc3c(=O)n4cccc(C)c4nc3n2C)cc1Cl — inhibition (Severe acute respiratory syndrome coronavirus 2; viral replication; Vero; 1 nM): 8.11%
CCCN1CCC=C(c2cc(-c3ccc(C)cc3)no2)C1 — pIC50 (Severe acute respiratory syndrome coronavirus 2; viral replication, inhibitor; A549-ACE2): 5.54
COc1ccc(C[C@@H]2c3cc(Oc4cc(C[C@@H]5c6cc(O)c(OC)cc6CCN5C)ccc4O)c(OC)cc3CCN2C)cc1 — inhibition (Severe acute respiratory syndrome coronavirus 2; cytopathic effect; Vero C1008; 0.7812 µM): 0%
CCC(CC)COC(=O)[C@H](C)N[P@](=O)(OC[C@H]1O[C@@](C#N)(c2ccc3c(N)ncnn23)[C@H](O)[C@@H]1O)Oc1ccccc1 — inhibition (Severe acute respiratory syndrome coronavirus 2; viral replication; Vero; 10 µM): 98%
CC(C)=CCc1c(O)ccc(C(=O)/C=C/c2ccc(O)cc2)c1O — inhibition (Severe acute respiratory syndrome coronavirus 2; cytopathic effect; Vero C1008; 12.5 µM): 0%
CC(C)(C)[C@]1(O)CCN2C[C@H]3c4ccccc4CCc4cccc(c43)[C@@H]2C1 — pIC50 (Severe acute respiratory syndrome coronavirus 2; viral replication, inhibitor; A549-ACE2): 5.04
CC(=O)c1cccc(NC(=O)c2cc3c(=O)n4ccccc4nc3n2C)c1 — inhibition (Severe acute respiratory syndrome coronavirus 2; viral replication; Vero; 0.1 µM): 77%
CN(CCc1ccc(Cl)c(Cl)c1)CCN1CCCC1 — pIC50 (Severe acute respiratory syndrome coronavirus 2; viral replication; Vero C1008): 5.28
C=C[C@@](C)(/C=C/c1ccc(O)cc1)CCC=C(C)C — inhibition (Severe acute respiratory syndrome coronavirus 2; cytopathic effect, inhibitor; Vero C1008; 12.5 µM): 0%
Fc1ccc([C@@H]2CCNC[C@H]2COc2ccc3c(c2)OCO3)cc1 — pIC50 (Severe acute respiratory syndrome coronavirus 2; viral replication, inhibitor; A549-ACE2): 5.60
N#C[C@]1(CO)O[C@@H](n2cnc3c(N)ncnc32)C[C@@H]1O — pIC50 (Hepatitis B virus; viral replication, qPCR; HepG2.2.15; 14 days): 7.18
CCc1ccc(NC(=O)c2cc3c(=O)n4ccccc4nc3n2C)cc1 — inhibition (Severe acute respiratory syndrome coronavirus 2; viral replication; Vero; 10 µM): 95%
O=C(/C=C/c1ccc(O)c(O)c1/C=C/c1ccc(O)c(O)c1)O[C@H](Cc1ccc(O)c(O)c1)C(=O)O — inhibition (Severe acute respiratory syndrome coronavirus 2; cytopathic effect, inhibitor; Vero C1008; 100 µM): 58.3%
Cc1cccn2c(=O)c3cc(C(=O)Nc4ccc(N(C)C)cc4)n(C)c3nc12 — inhibition (Severe acute respiratory syndrome coronavirus 2; viral replication; Vero; 1 µM): 80%
COc1cc2c(cc1OC)CN(CCc1ccc(NC(=O)c3cc(OC)c(OC)cc3NC(=O)c3cnc4ccccc4c3)cc1)CC2 — pIC50 (Severe acute respiratory syndrome coronavirus 2; viral replication, inhibitor; A549-ACE2): 5.83
C[C@H]1COCCN1c1nc(NCc2cccnc2C(F)(F)F)c2cccnc2n1 — MIC (Clostridioides difficile; microbial growth, broth dilution; R20291): 64 µg/mL (≈ 158 µM)
